The source made the active and inactive calls.
How the values were obtained:
Left cardiac atrium [1] = test: Inotropic activity in guinea pig left atrium assessed as change in isometric force of contraction at 5 X 10^-5 M relative to control; type: functional, Cavia porcellus
Summary of the method: (§1)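 Guinea pig left auricle in Krebs-Henseleit, 32 °C, gassed O2/5% CO2, resting tension about 1 g. Paced with 10-ms rectangular pulses at 100/min, voltage 20% above threshold. Cumulative dose-response curves up to 10⁻⁴ M. Isometric contraction changes computed against control atria.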

Left cardiac atrium [2] = test: Negative inotropic activity in guinea pig left atrium assessed as isometric force of contraction at 10^-8 to 10^-4 M relative to control; type: functional, tissue-based; conditions: Cavia porcellus; summary of the method: as §1
Cavia porcellus [3] = species: Cavia porcellus; test: Inhibition of Na(+)/K(+) ATPase-mediated phosphohydrolase activity in guinea pig myocardium at 5 X 10^-5 M after 30 mins relative to control; type: tissue-based
Summary of the method: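 Crude membranes from guinea pig myocardium (5-10 units activity; unit = µmol Pi liberated/mg protein/h) incubated 37 °C, 30 min. Substrate consumption under 15% without drug. Dose-response curves over 10⁻⁸–10⁻⁴ M, duplicate determinations; values read from curves.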

Cavia porcellus [4] = species: Cavia porcellus; test: Inhibition of ouabain-insensitive Mg(2+)-ATPase-mediated phosphohydrolase activity in guinea pig myocardium at 5 X 10^-5 M after 30 mins relative to control; type: tissue-based
Summary of the method: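 Guinea pig myocardial crude membranes (5-10 units; µmol Pi/mg protein/h), assayed without Na+ and K+ (ouabain-insensitive activity), with and without drug, 37 °C for 30 min. Substrate use under 15% in drug-free controls. Drug tested 10⁻⁸–10⁻⁴ M in duplicate; values taken from dose-response curves.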

Left cardiac atrium [5] = test: Toxicity in guinea pig left atrium assessed as tissue arrest at 5 X 10^-5 M relative to control; type: tissue-based, Cavia porcellus; conditions: 50 µM
Summary of the method: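 Electrically paced guinea pig left auricle (Krebs-Henseleit, 32 °C, O₂/5% CO₂, about 1 g resting tension, 10-ms pulses at 100/min, 20% above threshold) given cumulative drug doses up to 10⁻⁴ M. Toxicity was scored as tissue arrest, which follows the inflection of the dose-response curve.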

Cavia porcellus [6] = species: Cavia porcellus; test: Inhibition of Na(+)/K(+) ATPase-mediated phosphohydrolase activity in guinea pig myocardium at 1 X 10^-5 M after 30 mins relative to control; type: tissue-based
Summary of the method: (§2)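 Crude guinea pig myocardial membrane preparation (5-10 units each enzyme; µmol Pi/mg protein/h), incubated 37 °C for 30 min. Substrate consumption stayed below 15%. Dose-response curves spanned 10⁻⁸–10⁻⁴ M in duplicate, and values were read from the curves.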

Cavia porcellus [7] = species: Cavia porcellus; test: Inhibition of ouabain-insensitive Mg(2+)-ATPase-mediated phosphohydrolase activity in guinea pig myocardium at 1 X 10^-5 M after 30 mins relative to control; type: tissue-based
Summary of the method: (§3)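 Guinea pig myocardial crude membranes were incubated 30 min at 37 °C without Na⁺ and K⁺. Ouabain-insensitive Mg²⁺-ATPase activity was measured as inorganic phosphate released (µmol/mg protein/h), with and without drug. Substrate use stayed under 15%. Dose-response curves covered 10⁻⁸–10⁻⁴ M, run in duplicate, and values were taken from the curves.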

Left cardiac atrium [8] = test: Inotropic activity in guinea pig left atrium assessed as change in isometric force of contraction at 1 X 10^-5 M relative to control; type: functional, Cavia porcellus
Summary of the method: (§4)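 Guinea pig left auricle in Krebs-Henseleit at 32 °C, gassed with O₂/5% CO₂ under about 1 g resting tension. Pacing used 10-ms rectangular pulses at 100/min and 20% above threshold voltage. Change in isometric contraction was referenced to control atria. Cumulative dose-response curves ran up to 10⁻⁴ M.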

Cavia porcellus [9] = species: Cavia porcellus; test: Inhibition of ouabain-insensitive Mg(2+)-ATPase-mediated phosphohydrolase activity in guinea pig myocardium at 2 X 10^-6 M after 30 mins relative to control; type: tissue-based; summary of the method: as §3
Left cardiac atrium [10] = test: Inotropic activity in guinea pig left atrium assessed as change in isometric force of contraction at 2 X 10^-6 M relative to control; type: functional, Cavia porcellus; summary of the method: as §4
Cavia porcellus [11] = species: Cavia porcellus; test: Inhibition of Na(+)/K(+) ATPase-mediated phosphohydrolase activity in guinea pig myocardium at 2 X 10^-6 M after 30 mins relative to control; type: tissue-based; summary of the method: as §2

C[C@]12CC[C@H](O)C[C@@H]1CC[C@@H]1[C@@H]2CC[C@]2(C)[C@@H](/C=N\NC(=N)N)CC[C@@H]12 was tested, and the Activity (Left cardiac atrium [1]) was -50%, the Activity (Left cardiac atrium [2]) was “Active” and the inhibition (Cavia porcellus [3]) was 40%. For the same compound, the Imax (Cavia porcellus [4]) was 43%.
In the case of C[C@]12CC[C@H](O)C[C@H]1CC[C@@H]1[C@@H]2CC[C@]2(C)[C@@H](/C=N\NC(=N)N)CC[C@]12O, the Activity (Left cardiac atrium [5]) is reported as “Toxic”, the inhibition (Cavia porcellus [6]) is reported as 20% and the inhibition (Cavia porcellus [3]) is reported as 53%. For the same compound, the inhibition (Cavia porcellus [7]) was 0%, the Activity (Left cardiac atrium [8]) was 120% and the inhibition (Cavia porcellus [4]) was 0%.
In the case of C[C@]12CC[C@@H](O)C[C@H]1CC[C@@H]1[C@@H]2CC[C@]2(C)[C@@H](/C=N\NC(=N)N)CC[C@@H]12, the Activity (Left cardiac atrium [1]) is reported as -10%, the Activity (Left cardiac atrium [2]) is reported as “Active” and the inhibition (Cavia porcellus [3]) is reported as 37%. For the same compound, the inhibition (Cavia porcellus [4]) was 45%.
In the case of C[C@]12CC[C@H](O)C[C@H]1CC[C@@H]1[C@@H]2CC[C@]2(C)[C@@H](/C=N\NC(=N)N)CC[C@@H]12, the Activity (Left cardiac atrium [1]) is reported as -45%, the Activity (Left cardiac atrium [2]) is reported as “Active” and the inhibition (Cavia porcellus [3]) is reported as 55%. For the same compound, the inhibition (Cavia porcellus [4]) was 55%.
For C[C@]12CC[C@H]3[C@@H](CCC4=C[C@@H](O)CC[C@@]43C)[C@@H]1CC[C@@H]2/C=N\NC(=N)N, the Activity (Left cardiac atrium [1]) was -18%, the Activity (Left cardiac atrium [2]) was “Active” and the inhibition (Cavia porcellus [3]) was 54%. The Imax (Cavia porcellus [4]) was 30%.
Compound C[C@]12CC[C@H](O)C[C@H]1CC[C@@H]1[C@@H]2CC[C@]2(C)[C@@H](C3=CC(=O)OC3)CC[C@]12O [DIGITOXIGENIN] has an inhibition (Cavia porcellus [9]) of 0%, an Activity (Left cardiac atrium [10]) of 130% and an inhibition (Cavia porcellus [11]) of 60%.

— ChEMBL document CHEMBL3244046, “Cardenolide analogues. 7. Synthesis and biological activity of some new steroidal guanylhydrazones” (J Med Chem, 1978)
